The text below walks through data of PubChem BioAssay AID2764 (Sanford-Burnham Center for Chemical Genomics, 2010).

The list shows a part of the results. A number with no mark means an inactive call.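 How the source made its calls: active means activation above 40%, taking the highest of four retests; inactive means the rest.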

Apelin receptor (Homo sapiens), sequence (P35414 whole entry, looked up, the tested form may be a part): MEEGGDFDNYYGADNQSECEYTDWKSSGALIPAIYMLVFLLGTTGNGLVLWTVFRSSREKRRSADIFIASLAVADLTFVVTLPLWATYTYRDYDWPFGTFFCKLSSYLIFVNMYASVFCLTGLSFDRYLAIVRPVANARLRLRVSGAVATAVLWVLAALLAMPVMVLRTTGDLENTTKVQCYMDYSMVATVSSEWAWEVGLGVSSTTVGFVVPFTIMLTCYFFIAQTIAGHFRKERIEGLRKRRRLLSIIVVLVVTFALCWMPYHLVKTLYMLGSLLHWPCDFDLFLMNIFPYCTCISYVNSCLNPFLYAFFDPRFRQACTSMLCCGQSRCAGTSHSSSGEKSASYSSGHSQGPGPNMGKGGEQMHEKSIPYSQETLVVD

The assay concerns the target Apelin receptor (Homo sapiens) (UniProt P35414). Nature of the assay: APJ activation via beta-arrestin recruitment – cell-based, single concentration, CHO-K1, luminescence, confirmation (AID 2764).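 Further: plate controls were DMSO wells for no effect and apelin-13 at 10 nM for full effect.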 The conditions noted are these: CHO-K1 APJ PathHunter beta-arrestin, at 20 µM, hits give high values. Summed up: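 Benchmarks: Positive control apelin-13 at 10 nM final | Material: CHO-K1 cells with tagged APJ and beta-arrestin | Read-out basis: beta-arrestin recruitment to APJ as % activation | Signal: Chemiluminescence from beta-gal fragment complementation, detection reagent | Timing: Overnight cell seeding, 90 min compound exposure at 25 °C, 60 min detection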
A general note: Activated receptors often draw arrestin, which recruitment assays turn into a signal.
As for `CCCc1ccc(OCc2ccc(C(=O)N/N=C/c3cccc([N+](=O)[O-])c3)o2)c(OC)c1`, the activation is 19.3%. The result for `Cc1ccc2nc(-c3ccc(NC(=O)c4cccnc4)cc3)oc2c1` reads 18.4%. With `CC(=O)N1CCCc2cc(S(=O)(=O)N3CCCC(C(=O)N4CCN(c5cccc(Cl)c5)CC4)C3)ccc21` (configuration not stated), the activation was 27.4%.

Regarding `COc1ccc(C(=O)O/N=C(\N)Cc2ccc(Cl)cc2Cl)cc1OC`, the activation is 24.9%.

For the compound `CCCCCCc1cc2cc(-c3nnc(-c4ccccc4)o3)c(=O)oc2cc1O`, the activation is -0.485%. In the case of `COc1cc(NC(=O)C2=C(C)OCCS2)c(Cl)cc1C(=O)NCCN1CCN(C)CC1`, the activation is 11.7%. The result for `Cc1ccccc1-n1nnc2c(=O)oc3ccccc3c21` reads 7.92%.

For `CC1=C/C(=N\OS(=O)(=O)c2ccccc2)C=CC1=O`, the activation was 30.6%. Take `CCC(C)(C)C1CCC(=NNC(=O)c2ccc(Br)o2)CC1` (configuration not stated): the activation is 12.3%. With `O=C(CSc1nc(Nc2ccccc2)nc(N2CCOCC2)n1)Nc1cc(Cl)ccc1O`, the activation was 15.9%.

As for `CCOc1cc2[nH]c(=S)n(CCCN3CCCC3=O)c(=O)c2cc1OCC`, the activation is 20.1%.

As for `Nc1nc(-c2sc3nc4c(cc3c2N)CCCC4)nc(N2CCOCC2)n1`, the activation was 15%.
